The results in this text go back to ChEMBL document CHEMBL3259602, “Thiaflavan scavenges radicals and inhibits DNA oxidation: a story from the ferrocene modification” (Eur J Med Chem, 2014).

The nature of assay [1]: Antioxidant activity assessed as inhibition of AAPH-induced oxidation of DNA by spectrophotometric analysis. It is filed as functional. An outline of the steps: (§1)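 DNA sodium salt (2.0 mg/mL) with 40 mM AAPH in phosphate buffer (8.1 mM Na2HPO4, 1.9 mM NaH2PO4, 10.0 mM EDTA), with various compound concentrations in DMSO; DMSO-only blank. Samples were heated at 37 °C. TBARS was read at 535 nm. The inhibition period was taken at the crossing of tangents, then plotted against concentration.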

The subject of assay [2] is Radical scavenging activity. In words: Antioxidant activity assessed as DPPH radical scavenging activity by spectrophotometric analysis. In kind it is functional. In short, it runs like this: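 DPPH in ethanol (about 1.00 absorbance at 517 nm). Compound in DMSO (0.1 mL) was added to 1.9 mL of radical solution at 37.5 or 75.0 μM final, depending on compound. Absorbance decay was followed at 25 °C. The rate constant k was calculated from the initial reaction rate at t = 0.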
For orientation: DPPH is a stable violet radical that fades when it is reduced.

Assay [3] is described as follows: Antioxidant activity assessed as ABTS radical scavenging activity after 16 hrs by spectrophotometric analysis. In kind it is functional. An outline of the steps: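 Radical cation pre-formed over 16 h, then diluted in ethanol to about 0.70 absorbance at 734 nm. Compound in DMSO (0.1 mL) was added to 1.9 mL of radical solution at 7.5 μM final. Absorbance decay was recorded at 25 °C. The rate constant k was derived from the initial rate (t = 0).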

Assay [4] is described as follows: Antioxidant activity assessed as galvinoxyl radical scavenging activity by spectrophotometric analysis. In kind it is functional. An outline of the steps:
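Galvinoxyl in ethanol, absorbance about 1.00 at 428 nm. Compound in DMSO (0.1 mL) was added to 1.9 mL of radical solution at 7.5 or 75.0 μM final, depending on compound. Absorbance decay was recorded at 25 °C. The rate constant k was derived from the initial rate at t = 0.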

Assay [5] can be described thus: Antioxidant activity assessed as inhibition of AAPH-induced oxidation of DNA at 200 uM by spectrophotometric analysis. In kind it is functional.
The nature of assay [6]: Antioxidant activity assessed as inhibition of AAPH-induced oxidation of DNA measured as TBARS formation by spectrophotometric analysis. In kind it is functional. An outline of the steps:
as §1

Assay [7] in a line: Antioxidant activity assessed as inhibition of AAPH-induced oxidation of DNA at 100 uM by spectrophotometric analysis. It is filed as functional. An outline of the steps:
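Oxidation of 2.0 mg/mL DNA by 40 mM AAPH in phosphate/EDTA buffer at 37 °C, with compound at 100 μM (DMSO vehicle; DMSO-only control). TBARS was monitored at 535 nm (ε 1.56 × 10^5 M⁻¹ cm⁻¹), and its formation rate d[TBARS]/dt was expressed in nM min⁻¹.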

The nature of assay [8]: Antioxidant activity assessed as inhibition of AAPH-induced oxidation of DNA at 100 uM by spectrophotometric analysis.

Active and inactive are the calls of the source. The calls are words filed in the database; no cut-off is given here.

For the molecule `Oc1ccc2c(c1)SCC(c1ccc(O)c(O)c1)O2` (stereo unspecified), the outcome in assay [1] was Active. The K was determined as 1.18 ×10³ /M/s in assay [2], 11.7 ×10³ /M/s in assay [3] and 0.52 ×10³ /M/s in assay [4].
On the same counts, the results for `Oc1ccc2c(c1)OC(c1ccc(O)c(O)c1)CS2` (stereo unspecified) are “Active”, 1.61 ×10³ /M/s, 16.7 ×10³ /M/s and 0.57 ×10³ /M/s.
Turning to `COc1ccc2c(c1)SCC(c1ccc(O)c(O)c1)O2` (stereo unspecified), the outcome in assay [1] was Active. The K stood at 2.2 ×10³ /M/s in assay [2], 390 ×10³ /M/s in assay [3] and 2.54 ×10³ /M/s in assay [4].
Regarding `COc1ccc2c(c1)SC=C(c1ccc(O)cc1)O2`, in assay [5], the outcome was Active. The K in assay [2] is 0.031 ×10³ /M/s; in assay [3], 8.14 ×10³ /M/s. Moreover, the Activity in assay [6] was 5.8 nM/min.
For `COc1ccc2c(c1)OC(c1ccc(O)cc1)CS2` (stereo unspecified), the outcome in assay [1] was Active. In assay [3], the K came out at 0.168 ×10³ /M/s.
As for `Oc1ccc2c(c1)SC=C(c1ccccc1)O2`, the result in assay [5] was Active. Further, the K in assay [2] is 0.0071 ×10³ /M/s; in assay [3], 4.89 ×10³ /M/s. Also, the Activity in assay [6] was found to be 5.2 nM/min.
Take `Oc1ccc(C2CSc3cc(O)ccc3O2)cc1` (stereo unspecified): in assay [1], the result was Active. Moreover, the K in assay [2] turned out to be 0.043 ×10³ /M/s; in assay [3] it was 8.92 ×10³ /M/s; in assay [4] it was 0.025 ×10³ /M/s.
Take `COc1ccc2c(c1)SCC(c1ccc(O)cc1)O2` (stereo unspecified): the outcome in assay [5] was Active. The K in assay [3] was 0.202 ×10³ /M/s. Also, the Activity in assay [6] stood at 4.2 nM/min.
For `Cc1c(C)c2c(c(C)c1O)CCC(C)(C(=O)O)O2` (stereo unspecified), the figures for the K in assay [2], in assay [3] and in assay [4] were 0.353 ×10³ /M/s, 29.2 ×10³ /M/s and 1.7 ×10³ /M/s, respectively.
Turning to `Oc1ccc(C2CSc3ccc(O)cc3O2)cc1` (stereo unspecified), the outcome in assay [7] and in assay [8] was Active. The values for the K in assay [2], in assay [3] and in assay [4] were 0.069 ×10³ /M/s, 10.8 ×10³ /M/s and 0.034 ×10³ /M/s, respectively. The Activity in assay [6] was determined as 4.1 nM/min.
Consider `Oc1ccccc1O`, for which the K was 1.3 ×10³ /M/s in assay [2], 2.58 ×10³ /M/s in assay [3] and 1.78 ×10³ /M/s in assay [4].
